Results of several laboratories.
Each line is one published result; the experiments were not run side by side.
Target: Vascular endothelial growth factor receptor 1 (FLT1, Homo sapiens, UniProt P17948)

| Compound | test | conditions | remaining binding [%] |
| --- | --- | --- | --- |
| COc1cnc(Nc2cccc(S(N)(=O)=O)c2)nc1N1CCN(c2ccccc2)CC1 | binding, competition with immobilised ligand | 1 µM | 97 |
| O=C(NCc1ncc(C(F)(F)F)cc1Cl)c1ccc2c(c1)C1(CCS(=O)(=O)CC1)[C@@H](C1CC1)N2S(=O)(=O)c1ccc(F)cc1 | cell-free assay, competition with immobilised ligand | 1 µM | 82 |
| CN(C)c1nccc(-c2cnn3ncccc23)n1 | binding | 1 µM | 100 |
| COc1ncc2cc3ccccc3nc2c1C#N | cell-free assay, competition with immobilised ligand | 5 µM | 95 |
| C=CC(=O)N1CCC(C(=O)NCC(=O)N2CCN(c3nc(-c4cnc(N)nc4C(F)F)nc(N4CCOCC4)n3)CC2)CC1 | binding, competition with immobilised ligand | 1 µM | 99 |
| CCC(=O)N[C@H]1CC[C@@H](C(=O)N(C)c2ccc(-c3nc4ccccc4o3)cc2)C1 | cell-free assay, competition with immobilised ligand | 1 µM | 98 |
| N[C@H]1CCN(c2nccc(-c3cnn4ncccc34)n2)C1 | binding | 1 µM | 99 |
| O=c1nc(-c2ccccn2)sc2ccccc12 | cell-free assay, competition with immobilised ligand | 1 µM | 100 |
| CNC(=O)[C@@H]1CC[C@@H](n2c(-c3ccc4cnccc4c3)nc3ccc(C(=O)NCc4cccc(C(N)=O)c4)cc32)C1 | binding, competition with immobilised ligand | 1 µM | 100 |
| O=C(NCC1CCOCC1)c1n[nH]cc1NC(=O)c1c(F)cccc1F | binding, competition with immobilised ligand | 1 µM | 90 |
| O=C(Nc1cccnn1)N1CCC(=Cc2cccc(Oc3ccc(C(F)(F)F)cn3)c2)CC1 | cell-free assay, competition with immobilised ligand | 1 µM | 100 |
| Cc1cnn2ncc(-c3ccnc(N(C)C)n3)c2c1 | binding | 1 µM | 97 |
| CCOC(=O)c1cc2cc(-c3cc(C(=O)NCc4ccc(C(=O)O)cc4)nn3C)ccc2[nH]1 | cell-free assay, competition with immobilised ligand | 0.1 µM | 97 |
| Cc1cnc(Nc2ccc(C(=O)N3CCC(N4CCCC4)CC3)cc2)nc1-c1cc2ccccc2s1 | binding, competition with immobilised ligand | 1 µM | 4.4 |
| CN(C)c1nccc(-c2cnc3ncccn23)n1 | binding | 1 µM | 100 |
| COc1ccc2c(c1)O[C@@H](c1ccc(OC)c(OC)c1)C[C@H]2NC(=O)C1(c2ccc3c(c2)OC(F)(F)O3)CC1 | cell-free assay, competition with immobilised ligand | 1 µM | 100 |
| C[C@@H]1CCN(c2nccc(-c3cnn4ncccc34)n2)C1 | binding | 1 µM | 100 |
| O=C(c1ccc(Nc2ncc(Cl)c(-c3ccc(Cl)s3)n2)cc1)N1CCC(N2CCCC2)CC1 | binding, competition with immobilised ligand | 1 µM | 1.2 |
| O=C1CCc2cc(Nc3cc(OC4CCOCC4)c([N+](=O)[O-])cc3Cl)ccc2N1 | cell-free assay, competition with immobilised ligand | 1 µM | 100 |
| Nc1ncc2c(n1)-c1c([nH]c3ccc(C#CC4CC4)cc13)CCCC2 | binding, competition with immobilised ligand | 1 µM | 91 |
| O=C(NCCCN1CCOCC1)c1ccc(Nc2nccc(-c3cc4ccccc4s3)n2)cc1 | binding, competition with immobilised ligand | 1 µM | 70 |
| F[C@@H]1CCN(c2nccc(-c3cnn4ncccc34)n2)C1 | binding | 1 µM | 100 |
